{"data": "Measurements gathered from unrelated publications", "read-out": "binding", "tspO": "tspO (Cereibacter sphaeroides, UniProt Q9RFC8)", "PIK3CG": "Phosphatidylinositol 4,5-bisphosphate 3-kinase catalytic subunit gamma isoform (PIK3CG, Homo sapiens, UniProt P48736)", "CREBBP bromodomain": "CREB-binding protein, bromodomain (CREBBP, Homo sapiens, UniProt Q92793)", "note": "Each line is one published result; the experiments were not run side by side."}
{"target": "tspO", "test": "fluorescence", "Kd [µM]": 0.9, "SMILES": "C=CC1=C(C)c2cc3[nH]c(cc4nc(cc5[nH]c(cc1n2)c(C)c5CCC(=O)O)C(CCC(=O)O)=C4C)c(C)c3C=C"}
{"target": "PIK3CG", "test": "competition with immobilised ligand", "Kd [µM]": 0.0094, "SMILES": "C=CC(=O)N1CCC(C(=O)N(C)CC(=O)N2CCN(c3nc(-c4cnc(N)nc4C(F)F)nc(N4CCOCC4)n3)CC2)CC1"}
{"target": "CREBBP bromodomain", "test": "fluorescence", "Kd [µM]": 97, "SMILES": "CCCc1cc(N=Nc2cc(S(=O)(=O)O)c(C)cc2C)ccc1O"}
{"target": "PIK3CG", "test": "competition with immobilised ligand", "Kd [µM]": 0.0016, "SMILES": "C=CC(=O)N1CCC(C(=O)NCC(=O)N2CCN(c3nc(-c4cnc(N)nc4C(F)F)nc(N4CCOCC4)n3)CC2)CC1"}
{"target": "Cellular retinoic acid-binding protein 2 (CRABP2, Homo sapiens, UniProt P29373, L122E/R133K)", "test": "fluorescence", "Kd [µM]": 0.104, "SMILES": "CC1=C(/C=C/C(C)=C/C=C/C(C)=C/C=O)C(C)(C)CCC1"}
{"target": "Nucleolar RNA helicase 2 (Homo sapiens, UniProt Q9NR30)", "test": "MST", "Kd [µM]": 3.26, "SMILES": "OC[C@H]1OC(O)[C@H](O)[C@@H](O)[C@@H]1O (some centres unmarked)"}
{"target": "Riboflavin-binding protein (Gallus gallus, UniProt P02752)", "test": "ITC", "Kd [µM]": 0.127, "SMILES": "Cc1cc2nc3c(=O)[nH]c(=O)nc-3n(C[C@H](O)[C@H](O)[C@H](O)CO)c2cc1C"}
{"target": "CREBBP bromodomain", "test": "competition with immobilised ligand", "Kd [µM]": 1.1, "SMILES": "Cc1cc2c(NC(=O)c3cccc(C(=O)O)c3)cccc2nn1"}
{"target": "tspO", "test": "fluorescence", "Kd [µM]": 0.9, "SMILES": "C=CC1=C(C)C2=Cc3c(C=C)c(C)c4[n]3[Fe]([Cl])[n]3c(c(C)c(CCC(=O)O)c3=CC3=NC(=C4)C(C)=C3CCC(=O)O)=CC1=N2"}
{"target": "gpmA (Escherichia coli, UniProt P62707)", "test": "ITC", "Kd [µM]": 52, "SMILES": "Nc1nc2c(ncn2[C@@H]2O[C@H](COP(=O)(O)OP(=O)(O)O)[C@@H](OP(=O)(O)OP(=O)(O)O)[C@H]2O)c(=O)[nH]1"}
{"target": "CREBBP bromodomain", "test": "competition with immobilised ligand", "Kd [µM]": 4.1, "SMILES": "Cn1cc(C(=O)Nc2cccc(C(=O)O)c2)ccc1=O"}
